Data taken from paper PMC8256004 (ChemMedChem, 2020).

Key:
KPC-Kpn = experiment: Micro-broth dilution MIC of cefepime in combination with inhibitor, KPC-Kpn; assay type: cell-based, Klebsiella pneumoniae; conditions: for MIC of cefepime (FEP) in combination with compound, KPC-Kpn: compound at constant 10 μg/mL, FEP 0.12 to 128 μg/mL
Outline: (§1)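 CLSI broth microdilution. Cultures grown overnight in Mueller-Hinton broth, then diluted to a McFarland standard (OD600 0.224). Cefepime serially diluted from 128 to 0.12 μg/mL, with boronic acid test compound held constant at 10 μg/mL. Incubated overnight at 37 °C and MIC read the next day.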

KPC-2 β-lactamase = KPC-2 β-lactamase (Klebsiella pneumoniae, UniProt Q9F663); experiment: Competition kinetics of KPC-2 inhibition with nitrocefin as substrate; assay type: biochemical
K. pneum blaKPC-2 = assay type: cell-based, Klebsiella pneumoniae; conditions: compound at constant 10 μg/mL; FEP 0.12 to 128 μg/mL
Outline: as §1

Chain of KPC-2 β-lactamase (Q9F663 25-293, looked up): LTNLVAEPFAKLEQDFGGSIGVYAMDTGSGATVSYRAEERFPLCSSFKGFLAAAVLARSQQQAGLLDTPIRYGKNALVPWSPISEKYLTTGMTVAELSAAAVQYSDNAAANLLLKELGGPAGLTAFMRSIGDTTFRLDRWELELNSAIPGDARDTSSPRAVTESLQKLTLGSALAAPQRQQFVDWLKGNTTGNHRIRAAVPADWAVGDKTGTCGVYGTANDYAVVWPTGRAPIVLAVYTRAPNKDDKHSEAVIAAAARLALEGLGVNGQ

O=C(O)C[C@@H]1CC[C@H](NC(=O)Cc2cccs2)B(O)O1 [vaborbactam]
MIC of cefepime (FEP) in combination with compound, KPC-Kpn (KPC-Kpn): 0.5 µg/mL
Ki (KPC-2 β-lactamase): 0.02 ± 0.003 µM
MIC of cefepime (FEP) in combination with compound, K. pneum blaKPC-2 (K. pneum blaKPC-2): 1 µg/mL

NC(=O)[C@@H]1CC[C@@H]2CN1C(=O)N2OS(=O)(=O)O [avibactam]
MIC of cefepime (FEP) in combination with compound, KPC-Kpn (KPC-Kpn): < 0.12 µg/mL
MIC of cefepime (FEP) in combination with compound, K. pneum blaKPC-2 (K. pneum blaKPC-2): < 0.12 µg/mL

CO/N=C(\C(=O)N[C@@H]1C(=O)N2C(C(=O)[O-])=C(C[N+]3(C)CCCC3)CS[C@H]12)c1csc(N)n1 [FEP, cefepime]
MIC (KPC-Kpn; Klebsiella pneumoniae, read-out: MIC of cefepime (FEP) alone, KPC-Kpn): 32 µg/mL
